PGC1a acetyl inh – modulators of PGC1a acetylation. 350,000 tested, 0.17% active. U2OS PGC1a acetylation, AlphaScreen anti-acetyl-lysine; with virally co-expressed GCN5 acetyltransferase. inhibition, % at 15.6 µM. AID 651687;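 active = every replicate shows inhibition of at least 40%; inconclusive = mean inhibition at least 40% but some replicate below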;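 also: 0% = neutral control wells and 100% = positive control wells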
DENV2 CPE rescue – protects cells from dengue virus 2 cytopathic effect; DENV2-infected cells, cytopathic effect rescue, plate reader; CPE inhibition, % at 9.99 µM; 350,000 tested, 1.7% active; in the data active = CPE inhibition above about 20%, passing the limit was not always enough; inconclusive = no clear call, values can overlap the other calls; tested in BHK-21 cells;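 also: 0% = median of neutral control wells and 100% = median of positive control wells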
S100A4 inh HTS – S100A4-myosin IIA interaction inhibition. P26447. S100A4/TAMRA-MyoIIA peptide fluorescence polarization. inhibition, % at 10.7 µM. 360,000 tested, 0.14% active. AID 652163;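 active = mean inhibition of at least 70% across replicates, with every replicate also reaching that level; inconclusive = mean inhibition reaches 70% but some replicates fall short; inactive = mean inhibition below 70%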
Target sequence (P26447 whole entry, looked up): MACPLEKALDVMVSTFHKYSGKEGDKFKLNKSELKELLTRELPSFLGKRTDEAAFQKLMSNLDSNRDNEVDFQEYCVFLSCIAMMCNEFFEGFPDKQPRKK
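Assay system: human S100A4 monomer with TAMRA-labelled myosin IIA peptide / Buffer or medium: Calcium-containing HEPES buffer, pH 7.2 / Reagent: TAMRA-labelled myosin IIA heavy-chain peptide probe, 5 nM / Compound: one dose per compound / Timing: polarization read 5 min after assay mix addition, stable 5–60 min / Benchmarks: neutral control DMSO, positive control TFP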
C2C12 statin – suppressors of simvastatin-induced myotoxicity in C2C12 myotubes | ATP luminescence, 48 h; scaled: DMSO 0, geranylgeraniol control 100 | rescue of ATP level, % at 7.49 µM | 330,000 tested, 0.78% active | AID 602340;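 active = mean ATP rescue above about 67%, or every replicate alone reaching that limit, limit read from the data, passing the limit was not always enough; inconclusive = no clear call, values can overlap the other calls; inactive = mean under the limit and some replicate under it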;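 also: myotubes were challenged with 10 µM simvastatin during compound exposure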
SIRT5 block – sirtuin-5 (human) deacylase inhibition; Q9NXA8; Purified SirT5, succinyl-peptide AMC, trypsin-coupled fluorescence; inhibition, % at 15 µM; 330,000 tested, 1.1% active; AID 652115; in the data active = inhibition above about 15%; inconclusive = no clear call, values can overlap the other calls
Target sequence (Q9NXA8 whole entry, looked up): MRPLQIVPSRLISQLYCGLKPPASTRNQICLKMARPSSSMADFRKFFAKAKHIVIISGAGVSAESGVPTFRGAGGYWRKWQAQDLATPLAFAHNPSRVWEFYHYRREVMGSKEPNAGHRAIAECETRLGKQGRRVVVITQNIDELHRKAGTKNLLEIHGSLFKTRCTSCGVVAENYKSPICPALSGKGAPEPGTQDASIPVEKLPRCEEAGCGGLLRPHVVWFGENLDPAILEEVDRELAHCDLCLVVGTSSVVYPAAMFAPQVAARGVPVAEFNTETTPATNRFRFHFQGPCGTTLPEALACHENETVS
The depositor's hits bear a star; ? = inconclusive; · = no result given; + = active, no number. Hits are enriched below; roughly 2.9% of the tested compounds scored in any of these assays.

SMILES	PGC1a acetyl inh	DENV2 CPE rescue	S100A4 inh HTS	C2C12 statin	SIRT5 block
O=C(NCC1CCCCC1)[C@H]1[C@H](CO)[C@H]2Cn3c(ccc(C4=CCCC4)c3=O)[C@@H]1N2	·	·	·	-0.2	·
COc1cccc(CN2CC(C(=O)N3CCCCCCC3)CCC2=O)c1 (stereo unspecified)	2.3	-5.8	1.7	-8.4	-0.3
CN1C(=O)c2cc(NC(=O)C3CCCCC3)ccc2OC[C@@H]2O[C@@H](CC(=O)NCCc3ccncc3)CC[C@@H]21	-8.4	11.3	8.0	-0.6	-0.9
Cc1ccc(S(=O)(=O)N2C[C@@H](O)COC[C@H]3O[C@@H](CC(=O)NCc4ccc(Cl)c(Cl)c4)CC[C@@H]32)cc1	-3.9	?	15.8	4.5	-0.4
C/C=C/c1ccc2c(c1)[C@H]1[C@H](CCN1S(=O)(=O)c1ccccc1)[C@H](CO)N2	-13.8	-5.5	-2.1	-16.0	-2.1
N#Cc1c(N)[nH]c(C(=O)c2ccccc2)c1-c1ccc(Br)cc1	·	57.1*	-2.9	·	0.8
COc1ccc(CN(C)C[C@@H]2OCCCC[C@H](C)Oc3ccc(NC(=O)Nc4ccccc4)cc3C(=O)N([C@H](C)CO)C[C@H]2C)cc1	0.6	38.6*	·	·	·
COc1ccc2c3c([nH]c2c1)[C@@H](CO)N(Cc1cccc(Cl)c1)CC31CCN(C(C)=O)CC1	6.1	30.1*	·	·	·
C[C@@H]1CN([C@H](C)CO)C(=O)c2cc(NS(=O)(=O)c3ccc(Cl)cc3)ccc2O[C@@H](C)CCCCO[C@@H]1CN(C)S(=O)(=O)c1cn(C)cn1	-1.0	18.6	-9.3	·	1.9
COc1cccc(C(C(=O)NC(C)(C)C)N(Cc2ccc(C)cc2)C(=O)CCC(=O)Nc2cc(C)on2)c1OC (stereo unspecified)	·	6.6	-6.3	4.1	-1.1
COc1ccc(-n2c(=S)[nH]c3ncccc3c2=O)cc1	0.7	8.6	0.5	14.4	15.2*
C[C@@H]1CN([C@H](C)CO)C(=O)Cc2cc(NS(=O)(=O)c3ccc(Cl)cc3)ccc2O[C@@H]1CN(C)Cc1ccc(Oc2ccccc2)cc1	-4.8	6.2	-4.8	20.5	10.9
O=C(Nc1ccccc1)N1C[C@@H]2[C@H](c3ccccc31)[C@@H](CO)N2C(=O)c1ccccn1	-9.2	71.2*	-1.1	22.2	-1.9
COc1ccc(C)cc1NC(=O)C1CCN(S(=O)(=O)c2cccc3cccnc23)CC1	-12.7	27.7*	-3.5	21.5	·
Cc1nc([N+](=O)[O-])c(Br)n1CC(=O)c1ccc(Br)cc1	64.1*	·	·	3.4	·
CCCC#Cc1ccc2c(c1)O[C@H](CN(C)C(=O)C1CCCCC1)[C@@H](C)CN([C@@H](C)CO)S2(=O)=O	14.1	·	·	-51.4	·
COc1ccc(-c2cc(C3CC3)nc(N)c2C#N)cc1	1.6	6.3	-6.7	4.0	-5.8
C[C@@H]1CN([C@H](C)CO)C(=O)c2cc(NC(=O)C3CCCCC3)ccc2O[C@H]1CN(C)C(=O)NC1CCCCC1	-6.8	-0.4	6.2	1.1	0.5
O=C(CN1CCOCC1)N1CC[C@H]2[C@H](CO)Nc3ccc(-c4ccc(F)cc4)cc3[C@H]21	-15.1	-11.5	-2.5	13.1	34.4*
CC(C)NC(=O)c1cc2c(=O)n3ccccc3nc2s1	-0.8	-2.5	-1.1	-11.0	-46.4
CCC(=O)N[C@@H]1CC[C@@H](CCn2cc(CN(C)C)nn2)O[C@@H]1CO	5.7	-0.6	2.6	-0.6	6.1
O=C([C@H]1[C@H](CO)[C@H]2Cn3c(ccc(-c4ccccc4)c3=O)[C@@H]1N2CCC(F)(F)F)N1CCCCC1	·	9.1	0.5	10.4	-27.0
COCC#Cc1ccc([C@H]2[C@@H](CO)N3C(=O)CN(C(=O)Nc4ccc(F)cc4)C[C@H]23)cc1	-1.2	-2.3	-6.9	·	-0.5
Cc1ccc(C(=O)Nc2ccc(CN3CCCCC3)cc2)c(C)c1	8.8	34.8*	0.1	·	-2.5
O=C(Nc1ccccc1N1CCOCC1)c1cccc(S(=O)(=O)Nc2ccccc2F)c1	-8.8	0.2	-7.7	-15.1	-2.5
SMILES	PGC1a acetyl inh	DENV2 CPE rescue	S100A4 inh HTS	C2C12 statin	SIRT5 block
CC12COC3(C(=O)Nc4nccs4)CC1CCC32C (stereo unspecified)	2.5	·	·	-6.7	·
CCOC(=O)[C@@H]1[C@H]2COc3ccc(Br)cc3[C@@H]2N2C(=O)N(c3cccc(Cl)c3)C(=O)[C@@]12C	11.7	67.6*	20.5	-6.9	·
Cc1cccc(S(=O)(=O)N2CCCCN3[C@H](CO)[C@H](c4ccc(-c5ccncc5)cc4)[C@@H]3C2)c1	-6.5	32.5*	-0.3	53.0	11.6
CCOC(=O)CN1C(=O)S/C(=C/c2ccc(OC)c([N+](=O)[O-])c2)C1=O	-3.4	-6.1	-2.2	113.5*	0.2
C[C@H]1CN([C@@H](C)CO)C(=O)c2cc(-c3ccccc3)cnc2O[C@@H]1CN(C)Cc1ccccc1	-18.0	19.5	-5.3	11.5	1.8
O=C(NCc1ccccc1Cl)c1cnccn1	16.1	·	·	66.9*	·
COCCCNC(=O)CCn1c(=O)c2ccccc2n(Cc2cccc([N+](=O)[O-])c2)c1=O	-0.8	-2.3	-3.9	7.3	28.7*
CC(C)c1ccc(NC2CCCN(C(=O)CC3CCCC3)C2)cc1 (stereo unspecified)	-5.2	5.1	-1.9	-4.9	34.3*
O=C(CCn1c2c(c3ccccc31)CCCC2)NNC(=O)c1ccc([N+](=O)[O-])cc1	·	2.6	5.6	·	4.9
C[C@H]1CN([C@@H](C)CO)C(=O)c2cc(C3=CCCC3)cnc2O[C@@H]1CN(C)C(=O)Nc1ccc(F)cc1	-8.5	6.5	9.2	·	2.6
COCC(=O)Nc1ccc2c(c1)OC[C@H](C)N(Cc1ccccc1OC)C[C@@H](C)[C@H](OC)CN(C)C2=O	-4.9	-9.0	0.4	-9.2	1.2
COc1ccc(CN(C)C[C@H]2OCCCC[C@@H](C)Oc3ccc(NC(=O)NC(C)C)cc3C(=O)N([C@H](C)CO)C[C@H]2C)cc1	-4.1	85.5*	1.4	-26.0	1.2
COc1ccc(C(=O)NCC(=O)N2CCC(C)CC2)cc1OC	0.6	·	·	90.2*	·
CCCNC(=O)N[C@@H]1CC[C@H](CCn2cc(C3CCCC3)nn2)O[C@H]1CO	-1.5	5.8	1.5	14.8	0.9
Cc1ccc(S(=O)(=O)NCc2ccccc2)cc1C(=O)NCC1CCCO1 (stereo unspecified)	·	3.3	+	·	3.5
